ChEMBL document CHEMBL1155356, “Design, synthesis, and structure-activity relationship of novel orally efficacious pyrazole/sulfonamide based dihydroquinoline gamma-secretase inhibitors” (Bioorg Med Chem Lett, 2009)
Converted amounts (≈) assume the structure as drawn.

Legend:
[1] = Oxidative metabolic stability in mouse liver microsomes at 1 uM after 30 mins in presence of 1 mM NADPH; type: ADME, Microsome; settings: liver microsomes, read-out: Stability
Outline: (§1)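 Oxidative stability: compound at 1 µM incubated 30 min at 37 °C in phosphate buffer with liver microsomes (0.5 mg/ml protein) plus 1 mM NADPH. Percent parent remaining reported. Human or mouse microsomes per line.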

[2] = Oxidative metabolic stability in human liver microsomes at 1 uM after 30 mins in presence of 1 mM NADPH; type: ADME, Microsome; settings: liver microsomes, read-out: Stability; outline: as §1
Gamma-secretase = assay: Inhibition of Gamma-secretase in human IMR-32 cells after 2 hrs by ELISA assay; type: cell-based
Outline: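 γ-Secretase came from IMR-32 cell membranes, and compound was first diluted in DMSO. Reaction at 37 °C was started with MBPC-125 Swedish substrate, run for 2 h, then stopped with SDS. Cleaved substrate was measured by Aβ40-specific ELISA. Values are means of three experiments.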

[3] = Solubility in HBSS buffer at 20 mM at pH 7.4 after 1 hr; type: physicochemical
Outline: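 20 mM DMSO stocks serially diluted in DMSO, then diluted 1:200 into HBSS pH 7.4. After 1 h incubation, plates read on a solubility scanner.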

[4] = Metabolic stability in human liver microsomes at 2 uM after 30 mins in presence of 1 mM UDPGA; type: ADME, Microsome; settings: read-out: Stability
Outline: (§2)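 Glucuronidation stability: 2 µM compound incubated 30 min at 37 °C in phosphate buffer with liver microsomes (0.5 mg protein), 1 mM UDPGA, 100 mM MgCl2 and 25 µg/mL alamethicin. Read-out is percent parent compound remaining. Human or mouse microsomes per line.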

[5] = Apparent permeability from apical to basolateral side in MDCK2 cells at 5 uM after 120 mins; type: ADME, cell-based, Canis lupus familiaris, MDCK-II; settings: dog, MDCK
Outline: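 Compound at 5 µM in mHBSS pH 7.4 applied to MDCK II cell monolayers for 120 min at 37 °C. Apical and basolateral chambers sampled and analysed by LC/MS/MS.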

[6] = Metabolic stability in mouse liver microsomes at 2 uM after 30 mins in presence of 1 mM UDPGA; type: ADME, Microsome; settings: read-out: Stability; outline: as §2
Mus musculus = assay: Reduction of cortical abeta40 level in FVB mouse at 3 mg/kg, po after 3 hrs; type: functional; parameters: scale not given: the % may be the effect or the level left

| Structure (SMILES) | remaining at 0.5 h, 1 µM [1] | remaining at 0.5 h, 1 µM [2] | IC50 (Gamma-secretase) | solubility at 1 h [3] | remaining at 0.5 h, 2 µM [4] | Papp A→B at 2 h, 5 µM [5] | remaining at 0.5 h, 2 µM [6] | Activity (Mus musculus) |
| --- | --- | --- | --- | --- | --- | --- | --- | --- |
| O=S(=O)(c1ccc(Cl)cc1)N1Cc2c[nH]nc2-c2ccccc21 | 2% | 0% | 27 nM |  |  |  |  |  |
| O=S(=O)(c1ccc(C(F)(F)F)cn1)N1c2ccc(F)cc2-c2n[nH]cc2[C@H]1C1CC1 | 83% | 95% | 0.67 nM | 95 µM (≈ 41.6 µg/mL) | 97% | 24.9 ×10⁻⁶ cm/s | 89% | 43% |
| O=S(=O)(c1ccc(C(F)(F)F)cc1)N1c2cc(N3CCOCC3)ccc2-c2n[nH]cc2C1C1CC1 (racemic) | 17% | 29% | 0.58 nM |  |  |  |  |  |
| O=S(=O)(c1ccc(OC(F)F)cc1)N1c2ccc(F)cc2-c2n[nH]cc2C1C1CC1 (racemic) | 56% | 68% | 0.76 nM |  |  |  |  |  |
| O=S(=O)(c1cccs1)N1c2cc(F)c(F)cc2-c2n[nH]cc2C1C1CC1 (racemic) | 5% | 1% | 2.9 nM |  |  |  |  |  |
| O=S(=O)(c1ccc(C(F)(F)F)cc1)N1c2cccnc2-c2n[nH]cc2C1C1CC1 (racemic) | 25% | 44% | 2.1 nM |  |  |  |  |  |
| CC1c2c[nH]nc2-c2ccccc2N1S(=O)(=O)c1ccccn1 (racemic) | 46% | 73% | 290 nM |  |  |  |  |  |
| CC(C)C1c2c[nH]nc2-c2ccccc2N1S(=O)(=O)c1ccc(Cl)cc1 (racemic) | 2% | 1% | 0.28 nM |  |  |  |  |  |
| O=S(=O)(c1ccc(C(F)(F)F)cc1)N1c2ncccc2-c2n[nH]cc2C1C1CC1 (racemic) | 53% | 59% | 1.1 nM |  |  |  |  |  |
| Nc1ccc(S(=O)(=O)N2c3cc(F)c(F)cc3-c3n[nH]cc3C2C2CC2)cc1 (racemic) | 35% | 53% | 85 nM |  |  |  |  |  |
| O=C1OCCN1c1ccc2c(c1)N(S(=O)(=O)c1ccc(C(F)(F)F)cc1)C(C1CC1)c1c[nH]nc1-2 (racemic) | 13% | 32% | 0.26 nM |  |  |  |  |  |
| O=S(=O)(c1ccc(Cl)cc1)N1c2ccccc2-c2n[nH]cc2C1C(F)(F)F (racemic) | 10% | 13% | 0.21 nM |  |  |  |  |  |
| CC1c2c[nH]nc2-c2cc(F)ccc2N1S(=O)(=O)c1ccc(Cl)cc1 (racemic) | 23% | 13% | 1.6 nM |  |  |  |  |  |
| CC1c2c[nH]nc2-c2c(F)cccc2N1S(=O)(=O)c1ccc(Cl)cc1 (racemic) | 11% | 3% | 1.4 nM |  |  |  |  |  |
| O=S(=O)(c1ccc(C(F)(F)F)cc1)N1c2cc(Cl)ccc2-c2n[nH]cc2C1C1CC1 (racemic) | 85% | 87% | 0.44 nM |  |  |  |  |  |
| COc1ccc(S(=O)(=O)N2c3ccccc3-c3n[nH]cc3C2C2CC2)cc1 (racemic) | 2% | 3% | 3.2 nM |  |  |  |  |  |
| N#Cc1ccc(S(=O)(=O)N2c3ccccc3-c3n[nH]cc3C2C2CC2)cc1 (racemic) | 11% | 9% | 0.74 nM |  |  |  |  |  |
| CC1c2c[nH]nc2-c2ccncc2N1S(=O)(=O)c1ccc(Cl)cc1 (racemic) | 3% | 6% | 2.6 nM |  |  |  |  |  |
| CC1c2c[nH]nc2-c2ccccc2N1S(=O)(=O)c1ccc(Cl)cc1 (racemic) | 16% | 3% | 1.2 nM |  |  |  |  |  |
| CCC1c2cn[nH]c2-c2ccccc2N1S(=O)(=O)c1ccc(Cl)cc1 (racemic) | 7% | 2% | 0.36 nM |  |  |  |  |  |
| O=S(=O)(c1ccc(C(F)(F)F)cc1)N1c2cc(-c3cncnc3)ccc2-c2n[nH]cc2C1C1CC1 (racemic) | 3% | 27% | 0.2 nM |  |  |  |  |  |
| O=S(=O)(c1ccc(C(F)(F)F)cc1)N1c2c[n+]([O-])ccc2-c2n[nH]cc2C1C1CC1 (racemic) | 88% | 87% | 2.4 nM |  |  |  |  |  |
| CC1c2c[nH]nc2-c2ccc(F)cc2N1S(=O)(=O)c1ccc(Cl)cc1 (racemic) | 23% | 6% | 2.1 nM |  |  |  |  |  |
